Laboratory results taken from article PMC4372299 (Molecular imaging and biology : MIB : the official …, 2014).
Values belong to the compound of their own block, whether it stands above or below them.

What was measured:
TSPO [1] = biological target: TSPO (Mus musculus, UniProt P50637); assay: Dynamic PET accumulation and displacement of [18F]VUIIS1008 in healthy mice; type: in vivo
TSPO [2] = details: cited from earlier work; for enhancement in binding affinity compared to DPA-714: TSPO affinity vs DPA-714
TSPO [3] = biological target: T1, TSPO (Rattus norvegicus, UniProt P16257); assay: Dynamic PET with compartmental modeling in C6 glioma-bearing rats; type: in vivo; details: for K1 / k2 / k3 / k4: 2-tissue 4-parameter model, n = 5, Mean ± SEM; for %ID/cc (90 min) / K1/k2 / VT=(K1/k2)(1+k3/k4) / k3/k4 (binding potential): C6-glioma bearing rats n = 5, Mean ± SEM
How it was run: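 Male Wistar rats (10 weeks, ~300 g) were implanted with 1.0 × 10⁵ C6 cells in the right hemisphere 2 weeks before imaging, then catheterised and localised by T₂ MRI. Radiotracer 1.2 ± 0.2 mCi was given as a jugular bolus for 90-min dynamic PET with CT attenuation correction. Arterial input was TLC metabolite-corrected. Tumour and contralateral-brain TACs were fitted with 1- and 2-tissue models to give K₁–k₄, V_T and BP_ND.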

TSPO [4] = biological target: T1, TSPO; assay: Pre-blocking PET study with non-radioactive VUIIS1008 in C6 glioma-bearing rats; type: in vivo; details: pre-blocking with VUIIS1008 10 mg/kg, range of 2 rats
How it was run: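 In C6 glioma-bearing Wistar rats, the non-radioactive ligand (10 mg/kg i.v.) was given 5 min before a radiotracer bolus (1.2 ± 0.2 mCi via jugular catheter). Dynamic PET ran for 60 min with a metabolite-corrected arterial input function. Tumour and contralateral normal-brain TACs were fitted to a 2-tissue, 4-parameter model, and the range from 2 rats is reported.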

[5] = challenger 10 mg/kg at scan mid-point (30 min)

- displacement of [18F]VUIIS1008 from myocardium and lung tissue (TSPO [1]; [5]): rapid and significant displacement
- displacement of [18F]VUIIS1008 from renal tissue (TSPO [1]; [5]): partial displacement
SMILES: CCc1cc(CC)n2nc(-c3ccc(OCCF)cc3)c(CC(=O)N(CC)CC)c2n1 [VUIIS1008, 2-(5,7-diethyl-2-(4-(2-fluoroethoxy)phenyl)pyrazolo[1,5-a]pyrimidin-3-yl)-N,N-diethylacetamide]
- enhancement in binding affinity compared to DPA-714 (TSPO [2]): 36 fold
- Ki (TSPO [2]; read-out: Ki (binding affinity), TSPO): 0.3 nM

- binding reversibility in healthy, TSPO-rich tissues (TSPO [1]; dynamic PET): reversible binding
- VT ratio between tumor and normal brain (TSPO [3]; C6 glioma-bearing rats): 6.0
- clearance of tracer from plasma (TSPO [3]; C6 glioma-bearing rats, n = 6): cleared rapidly
- K1 (TSPO [3]; normal brain): 0.881 ± 0.392
- k2 (TSPO [3]; normal brain): 2.078 ± 1.666
- k3 (TSPO [3]; normal brain): 0.172 ± 0.070
- k4 (TSPO [3]; normal brain): 0.037 ± 0.004
- %ID/cc (90 min) (TSPO [3]; normal brain): 0.103 ± 0.031 %ID/cc
- K1/k2 (TSPO [3]; normal brain): 0.86 mL/g
- VT=(K1/k2)(1+k3/k4) (TSPO [3]; normal brain): 4.210 ± 1.612
- k3/k4 (binding potential) (TSPO [3]; normal brain): 4.435 ± 1.387
- K1/k2 (TSPO [3]; normal brain, listed as 18F-VUIIS1008): 0.855 ± 0.325 mL/g
- K1 (TSPO [3]; tumor (C6 glioma)): 0.709 ± 0.306
- k2 (TSPO [3]; tumor (C6 glioma)): 0.442 ± 0.101
- k3 (TSPO [3]; tumor (C6 glioma)): 0.113 ± 0.013
- k4 (TSPO [3]; tumor (C6 glioma)): 0.009 ± 0.002
- %ID/cc (90 min) (TSPO [3]; tumor): 0.310 ± 0.051 %ID/cc
- K1/k2 (TSPO [3]; tumor): 1.90 mL/g
- VT=(K1/k2)(1+k3/k4) (TSPO [3]; tumor): 25.224 ± 10.035
- k3/k4 (binding potential) (TSPO [3]; tumor): 12.63
- K1/k2 (TSPO [3]; tumor, listed as 18F-VUIIS1008): 1.902 ± 0.816 mL/g
- k3/k4 (binding potential) (TSPO [3]; tumor, listed as 18F-VUIIS1008): 12.634 ± 1.406
- K1/k2 (TSPO [4]; normal brain): 0.059 – 0.061
- VT=(K1/k2)(1+k3/k4) (TSPO [4]; normal brain): 0.380 – 0.615
- k3/k4 (binding potential) (TSPO [4]; normal brain): 4.888 – 13.507
- K1/k2 (TSPO [4]; tumor): 0.124 – 0.143
- VT=(K1/k2)(1+k3/k4) (TSPO [4]; tumor): 0.618 – 0.767
- k3/k4 (binding potential) (TSPO [4]; tumor): 3.972 – 4.368
SMILES: CCc1cc(CC)n2nc(-c3ccc(OCC[18F])cc3)c(CC(=O)N(CC)CC)c2n1 [[^18F]VUIIS1008, 2-(5,7-diethyl-2-(4-(2-[^18F]fluoroethoxy)phenyl)pyrazolo[1,5-a]pyrimidin-3-yl)-N,N-diethylacetamide]
- enhancement in binding affinity compared to DPA-714 (TSPO [2]): approximately 36 fold
